Laboratory results taken from ChEMBL document CHEMBL4033782, “Structural Modification of Natural Product Tanshinone I Leading to Discovery of Novel Nitrogen-Enriched Derivatives with Enhanced Anticancer Profile and Improved Drug-like Properties” (J Med Chem, 2018).
In brackets after ≈: the same amount, converted by molar mass. Activity calls are given as the source filed them. The rule behind the calls is not given here.

Columns and labels:
KB = experiment: Antiproliferative activity against human KB cells after 72 hrs by sulforhodamine B assay; assay type: functional, cell-based
How it was run: (§1)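 Cells grown in ATCC-specified medium with 10% heat-inactivated FBS, penicillin/streptomycin and 10 mM Hepes, at 37 °C under 5% CO2. Seeded, cultured overnight, then exposed to gradient concentrations for 72 h. Growth read by SRB staining; inhibition % = [1−(A450 treated/A450 control)]×100. IC50 obtained by the Logit method from independent experiments.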

[1] = Antiproliferative activity against human KB/VCR cells after 72 hrs by sulforhodamine B assay; assay type: functional, cell-based; how it was run: as §1
[2] = Aqueous solubility of the compound in pH 7.5 Tris buffer after 24 hrs by HPLC method; assay type: physicochemical
HCT-116 [3] = experiment: Induction of apoptosis in human HCT116 cells after 48 hrs by Annexin V-FITC/propidium iodide staining-based FACS analysis; assay type: functional, cell-based
HCT-116 [4] = experiment: Induction of apoptosis in human HCT116 cells assessed as cleavage of PARP after 48 hrs by Western blot analysis; assay type: functional, cell-based
How it was run: (§2)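 HCT116 cells, with or without a 1 h pretreatment with 20 μM Z-VAD-FMK, exposed for 48 h. Lysed on ice in Hepes/NaCl/Triton X-100 buffer with protease/phosphatase inhibitors and clarified at 12,000×g. Equal protein run by SDS-PAGE, blotted to nitrocellulose, probed overnight at 4 °C for PARP, caspase 3, caspase 7 and β-actin. HRP secondaries, ECL detection.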

HCT-116 [5] = experiment: Induction of apoptosis in human HCT116 cells assessed as activation of caspase 3/7 after 48 hrs by Western blot analysis; assay type: functional, cell-based; how it was run: as §2
HCT-116 [6] = experiment: Induction of apoptosis in human HCT116 cells pretreated with Z-VAD-FMK pan-caspase inhibitor for 1 hr assessed as cleavage of PARP at 0.5 to 2 uM after 48 hrs by Western blot analysis; assay type: functional, cell-based; how it was run: as §2
HCT-116 [7] = experiment: Induction of apoptosis in human HCT116 cells pretreated with Z-VAD-FMK pan-caspase inhibitor for 1 hr assessed as activation of caspase 3/7 at 0.5 to 2 uM after 48 hrs by Western blot analysis; assay type: functional, cell-based; how it was run: as §2
HCT-116 [8] = experiment: Antitumor activity against human HCT116 cells xenografted in BALB/C nude mouse assessed as tumor growth inhibition at 10 mg/kg, iv once daily for 14 days starting on day 14 post tumor implantation measured on day 32; assay type: functional, organism-based
How it was run: (§3)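 BALB/c nude male mice (18–20 g) implanted subcutaneously in the right axilla with HCT116 cells. Dosing began once tumors exceeded 100 mm³ (day 14). Test agent given 10 mg/kg i.v. or 30 mg/kg i.p. daily for 14 days; 5-FU 15 mg/kg as reference. Vehicle 1% DMSO in sterile saline; 6 mice per treated group, 10 per control. Relative tumor volume and body weight tracked.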

HCT-116 [9] = experiment: Antitumor activity against human HCT116 cells xenografted in BALB/C nude mouse assessed as tumor growth inhibition at 30 mg/kg, ip once daily for 14 days starting on day 14 post tumor implantation measured on day 32; assay type: functional, organism-based; how it was run: as §3
HCT-116 [10] = experiment: Induction of apoptosis in human HCT116 cells assessed as activation of caspase 3/7 at 1.0 to 4.0 uM after 24 hrs by Caspase-Glo 3/7 assay
HCT-116 [11] = experiment: Induction of apoptosis in human HCT116 cells pretreated with Z-VAD-FMK pan-caspase inhibitor for 1 hr assessed as activation of caspase 3/7 at 1.0 to 4.0 uM after 24 hrs by Caspase-Glo 3/7 assay
[12] = Half life in human liver microsomes at 0.1 uM up to 60 mins by LC-MS/MS analysis; assay type: ADME, microsome
How it was run: (§4)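 Compound at 0.1 μM final (0.01% DMSO, 0.005% BSA) incubated at 37 °C with human, rat or mouse liver microsomes (0.33 mg/mL protein) in 0.1 M Tris/HCl pH 7.4, with 5 mM MgCl2 and 1 mM NADPH. Samples taken at 0, 7, 17, 30 and 60 min, quenched by methanol precipitation, centrifuged, and parent measured by LC-MS/MS. T1/2 and Clint derived.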

[13] = Half life in rat liver microsomes at 0.1 uM up to 60 mins by LC-MS/MS analysis; assay type: ADME, microsome; how it was run: as §4
[14] = Half life in mouse liver microsomes at 0.1 uM up to 60 mins by LC-MS/MS analysis; assay type: ADME, microsome; conditions: liver microsomes; how it was run: as §4
Liver [15] = experiment: Intrinsic clearance in human liver microsomes assessed as per mg protein up to 60 mins by LC-MS/MS analysis; assay type: ADME, microsome; conditions: 1 h; how it was run: as §4
Liver [16] = experiment: Intrinsic clearance in rat liver microsomes assessed per mg protein up to 60 mins by LC-MS/MS analysis; assay type: ADME, microsome; conditions: 1 h
How it was run: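 Liver microsomes (0.33 mg/mL protein) in 0.1 M Tris/HCl pH 7.4 with 5 mM MgCl2, 1 mM NADPH, compound at 0.1 μM final (0.01% DMSO, 0.005% BSA), 37 °C; samples at 0, 7, 17, 30, 60 min quenched in methanol, centrifuged, LC-MS/MS; T1/2 and Clint per g protein derived.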

Liver [17] = experiment: Intrinsic clearance in mouse liver microsomes assessed per mg protein up to 60 mins by LC-MS/MS analysis; assay type: ADME, microsome; conditions: 1 h; how it was run: as §4

Compound | IC50 (KB) [nM] | IC50 [1] [nM] | further results
Cc1cc2c(o1)-c1c(c3ccccc3c(=O)n1CCO)C(=O)C2=O | > 20000 | > 20000 | –
CON(C)Cc1coc2c1C(=O)C(=O)c1c-2ccc2c(C)cccc12 | 8120 | 5710 | –
Cc1cccc2c3c(ccc12)-c1occ(CN2CCN(CCO)CC2)c1C(=O)C3=O | 2680 | 4410 | –
CCN(CC)CCCn1c2c(c3ccccc3c1=O)C(=O)C(=O)c1cc(C)oc1-2.Cl | – | – | solubility at 24 h [2]: > 80000 µg/mL
Cc1cccc2c3c(ccc12)-c1occ(CN2CCO[C@H](CO)C2)c1C(=O)C3=O | 4970 | 2410 | –
Cc1cc2c(o1)-c1c(c3ccccc3c(=O)n1CCCn1ccnc1)C(=O)C2=O | 17200 | 10100 | –
Cc1cccc2c3c(ccc12)-c1occ(CN2CCC(CO)C2)c1C(=O)C3=O (stereo not drawn) | 1270 | 910 | –
Cc1cc2c(o1)-c1c(c3ccccc3c(=O)n1CCCCN(C)C)C(=O)C2=O | 4050 | 2470 | –
Cc1cc2c(o1)-c1c(c3ccccc3c(=O)n1CCCN1CCC(CCO)CC1)C(=O)C2=O | 870 | 1490 | –
Cc1cccc2c3c(ccc12)-c1occ(CN(C)C)c1C(=O)C3=O.Cl | – | – | solubility at 24 h [2]: 8030 µg/mL
Cc1cccc2c3c(ccc12)-c1occ(CN2CCC(=O)CC2)c1C(=O)C3=O | 9710 | 4740 | –
Cc1cc2c(o1)-c1nc(OCCO)c3ccccc3c1C(=O)C2=O | > 20000 | > 20000 | –
Cc1cccc2c3c(ccc12)-c1occ(CN2CCC(O)CC2)c1C(=O)C3=O | 1540 | 1110 | –
COC1C2=C(OC1(C)C)c1ccc3c(C)cccc3c1C(=O)C2=O (stereo not drawn) | 2190 | 2020 | –
Cc1cccc2c3c(ccc12)-c1occ(CN(C)CCO)c1C(=O)C3=O | 1500 | 1020 | –
Cc1cccc2c3c(ccc12)-c1occ(CO)c1C(=O)C3=O | 3220 | 2950 | –
Cc1cccc2c3c(ccc12)C1=C(C(=O)C3=O)C(Nc2ccc(F)c([N+](=O)[O-])c2)C(C)(C)O1 (stereo not drawn) | > 20000 | > 20000 | –
Cc1cc2c(o1)-c1nc(OCCCCN(C)C)c3ccccc3c1C(=O)C2=O | > 20000 | > 20000 | –
Cc1cc2c(o1)-c1c(c3ccccc3c(=O)n1CCCN1CCN(C)CC1)C(=O)C2=O | 10400 | 3520 | –
Cc1cccc2c3c(ccc12)-c1occ(CN2CC[C@H](N(C)C)C2)c1C(=O)C3=O | 2610 | 1700 | –

Compound | IC50 (KB) [nM] | IC50 [1] [nM] | further results
CCN(CC)CCCn1c2c(c3ccccc3c1=O)C(=O)C(=O)c1cc(C)oc1-2 | – | – | Activity (HCT-116 [3]): Dose-dependent effect; Activity (HCT-116 [4]): Dose-dependent effect; Activity (HCT-116 [5]): Dose-dependent effect; Activity (HCT-116 [6]): inactive; Activity (HCT-116 [7]): inactive; TGI (HCT-116 [8]): Active; TGI (HCT-116 [9]): Active; Activity (HCT-116 [10]): Active; Activity (HCT-116 [11]): inactive
Cc1cc2c(o1)-c1nc(OCCCCCN(C)C)c3ccccc3c1C(=O)C2=O | 15300 | 1990 | –
Cc1cc2c(o1)-c1c(c3ccccc3c(=O)n1CCCN1CCOCC1)C(=O)C2=O | 2300 | 1560 | –
Cc1cc2c(o1)-c1c(c3ccccc3c(=O)n1CCCN1CCCC1)C(=O)C2=O | 3400 | 2640 | –
Cc1cccc2c3c(ccc12)-c1occ(CN(CCCl)CCCl)c1C(=O)C3=O | 9430 | 10900 | –
COc1ccc(OC)c(NC2C3=C(OC2(C)C)c2ccc4c(C)cccc4c2C(=O)C3=O)c1 (stereo not drawn) | > 20000 | > 20000 | –
Cc1cc2c(o1)-c1c(c3ccccc3c(=O)n1CCCCCN(C)C)C(=O)C2=O | 13800 | 5170 | –
Cc1cccc2c3c(ccc12)-c1occ(CN2CCCC2)c1C(=O)C3=O | 1590 | 1790 | –
Cc1cccc2c3c(ccc12)-c1occ(CN(CCO)CCO)c1C(=O)C3=O | 1640 | 1430 | –
Cc1cc2c(o1)-c1nc(OCCOCCN(C)C)c3ccccc3c1C(=O)C2=O | 3780 | 1650 | –
Cc1cccc2c3c(ccc12)C1=C(C(=O)C3=O)C(O)C(C)(C)O1 (stereo not drawn) | 1630 | 1240 | solubility at 24 h [2]: 90 µg/mL (≈ 292 µM); half-life at 0.1 µM [12]: 57.1 min; half-life at 0.1 µM [13]: 20.2 min; half-life at 0.1 µM [14]: 25.3 min; intrinsic clearance (Liver [15]): 36.8 mL/min/g; intrinsic clearance (Liver [16]): 104 mL/min/g; intrinsic clearance (Liver [17]): 83.1 mL/min/g
Cc1cccc2c3c(ccc12)-c1occ(CN2CCC(N(C)C)CC2)c1C(=O)C3=O | 3800 | 3820 | –
Cc1cccc2c3c(ccc12)C1=C(CC(C)(C)O1)C(=O)C3=O | 2620 | 2370 | –
Cc1cc2c(o1)-c1c(c3ccccc3c(=O)n1CCCN(C)C)C(=O)C2=O | 710 | 920 | –
CC[C@]1(O)C[C@H]2CN(CCc3c([nH]c4ccccc34)[C@@](C(=O)OC)(c3cc4c(cc3OC)N(C=O)[C@H]3[C@@](O)(C(=O)OC)[C@H](OC(C)=O)[C@]5(CC)C=CCN6CC[C@]43[C@@H]65)C2)C1 [VINCRISTINE] | 0.72 | 358 | –
Cc1cc2c(o1)-c1c(c3ccccc3c(=O)n1CCCN1CCC(N3CCOCC3)CC1)C(=O)C2=O | 340 | 1720 | –
Cc1cccc2c3c(ccc12)-c1occ(CN2CCN(C)CC2)c1C(=O)C3=O | 5220 | 13100 | –
Cc1cccc2c3c(ccc12)-c1occ(CN2CCOCC2)c1C(=O)C3=O | > 20000 | > 20000 | –
Cc1cc2c(o1)-c1c(c3ccccc3c(=O)n1CCCN1CCCCC1)C(=O)C2=O | 1120 | 1530 | –
Cc1cccc2c3c(ccc12)-c1occ(CN(C)C)c1C(=O)C3=O | 1110 | 510 | half-life at 0.1 µM [12]: 501 min; half-life at 0.1 µM [13]: 22.7 min; half-life at 0.1 µM [14]: 40.7 min; intrinsic clearance (Liver [15]): 4.19 mL/min/g; intrinsic clearance (Liver [16]): 92.7 mL/min/g; intrinsic clearance (Liver [17]): 51.6 mL/min/g
